From the M2OR odorant receptor database
Residue numbers refer to the chain shown, from its start.

Columns and labels:
Settings in all cases: stereoisomer not certain
OR1F12P (Homo sapiens) = biological target: T1, OR1F12P (Homo sapiens) (UniProt Q8NHA8)
T1 sequence (whole entry): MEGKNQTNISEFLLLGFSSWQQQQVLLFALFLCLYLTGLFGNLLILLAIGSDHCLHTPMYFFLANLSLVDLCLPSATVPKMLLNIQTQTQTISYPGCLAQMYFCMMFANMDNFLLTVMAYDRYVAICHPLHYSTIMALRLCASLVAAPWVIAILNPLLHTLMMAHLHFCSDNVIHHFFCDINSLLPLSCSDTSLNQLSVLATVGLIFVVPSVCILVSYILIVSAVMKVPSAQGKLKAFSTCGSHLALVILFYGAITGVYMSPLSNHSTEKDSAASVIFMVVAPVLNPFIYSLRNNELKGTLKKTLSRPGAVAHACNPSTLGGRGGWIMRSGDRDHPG
How it was run: (§1)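 Each entry records the cell line, G-protein, co-transfected protein and tags used. Methods varied with the source, often transient luciferase assays in mammalian cell lines. A receptor–molecule pair is called responsive (active) if the original authors judged its signal statistically different from baseline and non-responsive (inactive) otherwise.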

OR1F1 = test system: T2, OR1F1
T2 sequence (whole entry): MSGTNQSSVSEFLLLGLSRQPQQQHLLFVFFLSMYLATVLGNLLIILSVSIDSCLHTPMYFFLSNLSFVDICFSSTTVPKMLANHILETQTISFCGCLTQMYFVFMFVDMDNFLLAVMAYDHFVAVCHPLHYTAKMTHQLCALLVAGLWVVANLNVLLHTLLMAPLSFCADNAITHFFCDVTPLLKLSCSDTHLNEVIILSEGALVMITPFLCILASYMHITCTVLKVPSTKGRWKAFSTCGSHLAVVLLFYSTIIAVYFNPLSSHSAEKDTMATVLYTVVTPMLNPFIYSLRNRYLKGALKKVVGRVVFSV
How it was run: as §1

OR1G1 (Homo sapiens) = biological target: T3, OR1G1 (Homo sapiens) (UniProt P47890)
T3 sequence (whole entry): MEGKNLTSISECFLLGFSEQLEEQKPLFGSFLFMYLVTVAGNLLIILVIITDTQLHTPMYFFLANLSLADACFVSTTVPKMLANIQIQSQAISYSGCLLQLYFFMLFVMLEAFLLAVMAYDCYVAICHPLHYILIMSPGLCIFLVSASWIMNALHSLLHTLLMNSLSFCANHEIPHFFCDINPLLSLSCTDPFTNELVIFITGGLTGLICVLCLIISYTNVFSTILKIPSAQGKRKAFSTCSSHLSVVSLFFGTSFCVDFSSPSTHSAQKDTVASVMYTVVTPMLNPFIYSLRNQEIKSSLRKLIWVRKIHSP
How it was run: as §1

OR1I1 (Homo sapiens) = biological target: T4, OR1I1 (Homo sapiens) (UniProt O60431)
T4 sequence (whole entry): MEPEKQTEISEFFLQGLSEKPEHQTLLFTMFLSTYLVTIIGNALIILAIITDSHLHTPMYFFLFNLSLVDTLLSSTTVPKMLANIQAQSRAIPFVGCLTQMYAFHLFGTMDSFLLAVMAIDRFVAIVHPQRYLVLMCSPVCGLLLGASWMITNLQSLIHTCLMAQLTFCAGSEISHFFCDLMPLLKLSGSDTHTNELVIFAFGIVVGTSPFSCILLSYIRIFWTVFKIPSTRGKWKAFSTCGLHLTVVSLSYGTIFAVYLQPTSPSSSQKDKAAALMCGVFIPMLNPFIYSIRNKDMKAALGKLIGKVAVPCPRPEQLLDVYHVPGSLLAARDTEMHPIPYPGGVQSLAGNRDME
How it was run: as §1

OR1J1 (Homo sapiens) = biological target: T5, OR1J1 (Homo sapiens) (UniProt Q8NGS3)
T5 sequence (whole entry): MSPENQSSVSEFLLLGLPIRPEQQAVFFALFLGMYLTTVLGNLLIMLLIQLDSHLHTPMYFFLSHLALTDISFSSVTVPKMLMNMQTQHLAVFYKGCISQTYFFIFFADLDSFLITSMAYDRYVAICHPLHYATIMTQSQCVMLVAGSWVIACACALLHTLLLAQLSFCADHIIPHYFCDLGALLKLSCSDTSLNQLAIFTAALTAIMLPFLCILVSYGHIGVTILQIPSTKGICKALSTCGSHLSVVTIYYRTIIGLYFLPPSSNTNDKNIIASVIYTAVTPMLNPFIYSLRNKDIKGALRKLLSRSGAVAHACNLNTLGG
How it was run: as §1

OR1J2 (Homo sapiens) = biological target: T6, OR1J2 (Homo sapiens) (UniProt Q8NGS2)
T6 sequence (whole entry): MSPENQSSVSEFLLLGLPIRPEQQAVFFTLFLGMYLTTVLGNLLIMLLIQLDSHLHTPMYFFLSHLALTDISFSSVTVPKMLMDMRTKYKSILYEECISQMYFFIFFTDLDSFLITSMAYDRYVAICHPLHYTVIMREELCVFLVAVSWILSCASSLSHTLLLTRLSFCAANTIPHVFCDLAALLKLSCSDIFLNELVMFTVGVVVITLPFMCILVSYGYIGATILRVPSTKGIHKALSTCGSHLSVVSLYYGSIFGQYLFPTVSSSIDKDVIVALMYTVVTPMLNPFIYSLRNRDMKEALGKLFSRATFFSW
How it was run: as §1

OR1J4 (Homo sapiens) = biological target: T7, OR1J4 (Homo sapiens) (UniProt Q8NGS1)
T7 sequence (whole entry): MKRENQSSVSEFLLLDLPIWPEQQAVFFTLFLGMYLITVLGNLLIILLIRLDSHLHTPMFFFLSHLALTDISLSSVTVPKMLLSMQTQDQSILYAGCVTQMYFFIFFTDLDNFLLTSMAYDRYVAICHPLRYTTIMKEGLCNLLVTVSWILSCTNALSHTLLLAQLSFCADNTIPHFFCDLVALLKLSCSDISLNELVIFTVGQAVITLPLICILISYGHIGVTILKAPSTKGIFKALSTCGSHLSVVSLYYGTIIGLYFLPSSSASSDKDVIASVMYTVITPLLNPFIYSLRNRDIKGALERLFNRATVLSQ
How it was run: as §1

OR1K1 (Homo sapiens) = biological target: T8, OR1K1 (Homo sapiens) (UniProt Q8NGR3)
T8 sequence (whole entry): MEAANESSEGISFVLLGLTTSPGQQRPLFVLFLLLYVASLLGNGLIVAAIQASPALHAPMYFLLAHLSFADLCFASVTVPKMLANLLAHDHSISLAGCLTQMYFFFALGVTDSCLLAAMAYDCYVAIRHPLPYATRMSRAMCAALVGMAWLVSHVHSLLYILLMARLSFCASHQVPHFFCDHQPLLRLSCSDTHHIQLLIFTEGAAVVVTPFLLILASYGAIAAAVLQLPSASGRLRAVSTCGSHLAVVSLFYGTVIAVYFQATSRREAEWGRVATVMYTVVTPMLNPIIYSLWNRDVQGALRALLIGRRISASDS
How it was run: as §1

OR1L1 = test system: T9, OR1L1
T9 sequence (whole entry): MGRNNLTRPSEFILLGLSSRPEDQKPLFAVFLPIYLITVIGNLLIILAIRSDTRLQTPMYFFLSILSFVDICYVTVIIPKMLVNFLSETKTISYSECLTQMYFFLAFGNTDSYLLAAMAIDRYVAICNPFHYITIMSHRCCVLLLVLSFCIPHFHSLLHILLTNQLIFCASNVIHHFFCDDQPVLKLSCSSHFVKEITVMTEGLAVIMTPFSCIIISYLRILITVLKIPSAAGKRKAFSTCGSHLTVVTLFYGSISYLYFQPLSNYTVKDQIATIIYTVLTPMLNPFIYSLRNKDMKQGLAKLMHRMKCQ
How it was run: as §1

OR1L3 (Homo sapiens) = biological target: T10, OR1L3 (Homo sapiens) (UniProt Q8NH93)
T10 sequence (whole entry): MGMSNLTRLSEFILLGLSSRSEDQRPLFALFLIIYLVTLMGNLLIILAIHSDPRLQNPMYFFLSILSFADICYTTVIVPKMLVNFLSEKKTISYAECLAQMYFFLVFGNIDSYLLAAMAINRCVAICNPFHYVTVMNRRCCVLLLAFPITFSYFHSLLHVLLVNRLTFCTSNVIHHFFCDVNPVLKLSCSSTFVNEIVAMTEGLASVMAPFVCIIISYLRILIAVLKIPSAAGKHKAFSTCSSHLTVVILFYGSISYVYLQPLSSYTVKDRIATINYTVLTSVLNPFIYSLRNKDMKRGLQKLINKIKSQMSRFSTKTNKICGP
How it was run: as §1

OR1L4 (Homo sapiens) = biological target: T11, OR1L4 (Homo sapiens) (UniProt Q8NGR5)
T11 sequence (whole entry): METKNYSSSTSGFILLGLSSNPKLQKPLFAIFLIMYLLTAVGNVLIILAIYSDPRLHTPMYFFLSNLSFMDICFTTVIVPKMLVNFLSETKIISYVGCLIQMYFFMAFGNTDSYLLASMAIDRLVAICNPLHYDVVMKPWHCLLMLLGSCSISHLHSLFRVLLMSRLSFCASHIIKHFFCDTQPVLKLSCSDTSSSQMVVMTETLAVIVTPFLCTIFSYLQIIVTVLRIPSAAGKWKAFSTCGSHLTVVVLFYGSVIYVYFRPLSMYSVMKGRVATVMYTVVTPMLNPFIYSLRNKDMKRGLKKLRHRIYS
How it was run: as §1

OR1L4 = test system: T12, OR1L4
T12 sequence (whole entry): T11 sequence (whole entry) with G234R
How it was run: as §1

OR1L6 = test system: T13, OR1L6
T13 sequence (whole entry): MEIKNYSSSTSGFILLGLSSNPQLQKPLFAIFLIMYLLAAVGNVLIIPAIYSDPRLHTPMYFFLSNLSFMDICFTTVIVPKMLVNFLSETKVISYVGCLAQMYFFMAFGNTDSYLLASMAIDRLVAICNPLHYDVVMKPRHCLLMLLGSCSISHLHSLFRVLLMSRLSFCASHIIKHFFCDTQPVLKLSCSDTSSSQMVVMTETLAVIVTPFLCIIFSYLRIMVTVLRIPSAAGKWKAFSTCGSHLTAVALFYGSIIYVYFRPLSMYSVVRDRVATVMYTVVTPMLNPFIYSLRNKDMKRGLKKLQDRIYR
How it was run: as §1

OR1L8 (Homo sapiens) = biological target: T14, OR1L8 (Homo sapiens) (UniProt Q8NGR8)
T14 sequence (whole entry): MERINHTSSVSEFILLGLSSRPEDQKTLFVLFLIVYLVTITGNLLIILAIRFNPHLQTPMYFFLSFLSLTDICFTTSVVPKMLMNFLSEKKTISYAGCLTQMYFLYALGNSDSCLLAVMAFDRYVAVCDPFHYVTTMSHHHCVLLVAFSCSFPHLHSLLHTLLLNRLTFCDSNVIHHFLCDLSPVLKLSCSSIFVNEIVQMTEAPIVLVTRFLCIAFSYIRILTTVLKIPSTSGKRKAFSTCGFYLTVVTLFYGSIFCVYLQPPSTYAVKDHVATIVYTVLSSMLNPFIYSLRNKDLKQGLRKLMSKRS
How it was run: as §1

OR1L8 T27P R211P = test system: T15, OR1L8 T27P R211P
T15 sequence (whole entry): T14 sequence (whole entry) with T27P, R211P
How it was run: as §1

OR1M1 (Homo sapiens) = biological target: T16, OR1M1 (Homo sapiens) (UniProt Q8NGA1)
T16 sequence (whole entry): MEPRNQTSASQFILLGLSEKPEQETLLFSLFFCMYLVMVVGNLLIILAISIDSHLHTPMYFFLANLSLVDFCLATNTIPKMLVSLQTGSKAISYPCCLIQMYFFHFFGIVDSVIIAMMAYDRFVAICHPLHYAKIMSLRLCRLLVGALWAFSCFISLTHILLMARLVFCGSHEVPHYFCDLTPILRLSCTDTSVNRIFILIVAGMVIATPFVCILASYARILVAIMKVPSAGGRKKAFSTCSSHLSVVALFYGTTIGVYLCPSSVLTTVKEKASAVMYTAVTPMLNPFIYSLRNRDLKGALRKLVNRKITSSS
How it was run: as §1

OR1N1 (Homo sapiens) = biological target: T17, OR1N1 (Homo sapiens) (UniProt Q8NGS0)
T17 sequence (whole entry): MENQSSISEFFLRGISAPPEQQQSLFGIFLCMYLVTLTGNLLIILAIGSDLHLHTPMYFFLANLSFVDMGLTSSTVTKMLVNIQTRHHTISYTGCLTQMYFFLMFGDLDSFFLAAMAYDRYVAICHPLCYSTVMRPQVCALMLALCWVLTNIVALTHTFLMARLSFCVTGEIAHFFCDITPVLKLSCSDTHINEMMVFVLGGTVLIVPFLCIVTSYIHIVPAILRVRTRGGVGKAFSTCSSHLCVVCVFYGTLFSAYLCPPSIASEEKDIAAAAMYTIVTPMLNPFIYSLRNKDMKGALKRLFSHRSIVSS
How it was run: as §1

OR1N2 W37R = test system: T18, OR1N2 W37R
T18 sequence (whole entry): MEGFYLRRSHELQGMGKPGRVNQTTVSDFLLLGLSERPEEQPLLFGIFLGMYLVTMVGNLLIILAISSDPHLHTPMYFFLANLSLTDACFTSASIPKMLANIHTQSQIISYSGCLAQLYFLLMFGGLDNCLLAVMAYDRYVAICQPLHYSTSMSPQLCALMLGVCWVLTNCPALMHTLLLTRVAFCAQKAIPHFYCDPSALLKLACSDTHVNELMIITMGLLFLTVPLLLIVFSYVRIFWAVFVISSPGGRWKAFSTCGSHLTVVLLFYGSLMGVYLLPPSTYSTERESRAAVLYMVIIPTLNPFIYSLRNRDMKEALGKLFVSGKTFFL
How it was run: as §1

Measured: odorant receptor agonist call

CC1=NC(C)C(C)S1 (stereo not drawn)
inactive: OR1F12P (Homo sapiens) | OR1F1 | OR1G1 (Homo sapiens) | OR1I1 (Homo sapiens) | OR1J1 (Homo sapiens) | OR1J2 (Homo sapiens) | OR1J4 (Homo sapiens) | OR1K1 (Homo sapiens) | OR1L1 | OR1L3 (Homo sapiens) | OR1L4 (Homo sapiens) | OR1L4 | OR1L6 | OR1L8 (Homo sapiens) | OR1L8 T27P R211P | OR1M1 (Homo sapiens) | OR1N1 (Homo sapiens) | OR1N2 W37R
